Assays:
Plasminogen = Plasminogen (Mus musculus, UniProt P20918); assay: Inhibition of mouse plasmin
Prothrombin [1] = target: Prothrombin (Mus musculus, UniProt P19221); assay: Inhibition of mouse thrombin
Prothrombin [2] = target: Prothrombin (Homo sapiens, UniProt P00734); assay: Inhibition of human thrombin
How it was run: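 Human plasma thrombin was assayed at 37 °C in Tris pH 8.3. […] Initial rate was read at 405 nm, in duplicate. IC50 was obtained from a four-parameter logistic fit.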

[3] = Apparent solubility in phosphate buffered saline at pH 7.4 after 2 hrs; type: ADME
How it was run: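 Compounds were serially diluted from 10 mM DMSO stock into PBS pH 7.4 (2% DMSO final), giving 1–200 µM final at eight concentrations, in duplicate. Incubation was 2 h at 37 °C. Solubility was taken as the onset of increased absorbance at 620 nm.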

[4] = Chemical stability assessed as half life of hydrolysis at pH 1; type: physicochemical; conditions: buffer
[5] = Antitumor activity against Brown Norwegian rat bearing BN472 tumor assessed as reduction of tumor weight at 1 mg/kg, ip administered once daily after 4 days of tumor transplantation for 17 to 18 days relative to control; type: functional; design: scale not given: the % may be the effect or the level left; conditions: route intraperitoneal
How it was run: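 Rats bearing orthotopic BN472 breast tumours (grown three days) were dosed i.p. daily from day 4 for 17–18 days at 0.1 or 1 mg/kg. Vehicle-only i.p. controls were included. Tumour size and tumour weight were measured at the end of the treatment period and compared with controls.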

[6] = Antimetastatic activity against Brown Norwegian rat bearing BN472 tumor assessed as reduction of axillary lymph node weight at 1 mg/kg, ip administered once daily after 4 days of tumor transplantation for 17 to 18 days relative to control; type: functional; design: scale not given: the % may be the effect or the level left; conditions: route intraperitoneal
How it was run: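 BN472 breast tumours implanted orthotopically in rats and left to grow three days. From day 4, compounds were given i.p. daily for 17–18 days at 0.1 or 1 mg/kg. Controls received vehicle i.p. only. Lung foci were counted and axillary lymph nodes weighed at the end of treatment. Groups were compared with control at an unadjusted significance level of P 0.05.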

[7] = Antimetastatic activity against Brown Norwegian rat bearing BN472 tumor assessed as reduction of interpectoral lymph node weight at 0.1 mg/kg, ip administered once daily after 4 days of tumor transplantation for 17 to 18 days relative to control; type: functional; design: scale not given: the % may be the effect or the level left; conditions: route intraperitoneal
Rattus norvegicus [8] = assay: Toxicity in Brown Norwegian rat bearing BN472 tumor assessed as increase in lung weight at 1 mg/kg, ip administered once daily after 4 days of tumor transplantation for 17 to 18 days relative to control; type: organism-based; design: dose 1 mg/kg, route intraperitoneal; conditions: in vivo
How it was run: (§1)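 Orthotopic BN472 breast tumour model in rats. Daily i.p. dosing at 0.1 or 1 mg/kg started on day 4 and ran 17–18 days, with vehicle-only i.p. controls. Side effects were assessed from body weight and the weights of several organs, compared with controls.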

Rattus norvegicus [9] = assay: Toxicity in Brown Norwegian rat bearing BN472 tumor assessed as decrease in liver weight at 0.1 mg/kg, ip administered once daily after 4 days of tumor transplantation for 17 to 18 days relative to control; type: organism-based; design: dose 0.1 mg/kg, route intraperitoneal; scale not given: the % may be the effect or the level left; conditions: in vivo; how it was run: as §1
Rattus norvegicus [10] = assay: Toxicity in Brown Norwegian rat bearing BN472 tumor assessed as increase in kidney weight at 1 mg/kg, ip administered once daily after 4 days of tumor transplantation for 17 to 18 days relative to control; type: organism-based; design: dose 1 mg/kg, route intraperitoneal; conditions: in vivo; how it was run: as §1

Sequence of Plasminogen (P20918 98-581 limits assumed): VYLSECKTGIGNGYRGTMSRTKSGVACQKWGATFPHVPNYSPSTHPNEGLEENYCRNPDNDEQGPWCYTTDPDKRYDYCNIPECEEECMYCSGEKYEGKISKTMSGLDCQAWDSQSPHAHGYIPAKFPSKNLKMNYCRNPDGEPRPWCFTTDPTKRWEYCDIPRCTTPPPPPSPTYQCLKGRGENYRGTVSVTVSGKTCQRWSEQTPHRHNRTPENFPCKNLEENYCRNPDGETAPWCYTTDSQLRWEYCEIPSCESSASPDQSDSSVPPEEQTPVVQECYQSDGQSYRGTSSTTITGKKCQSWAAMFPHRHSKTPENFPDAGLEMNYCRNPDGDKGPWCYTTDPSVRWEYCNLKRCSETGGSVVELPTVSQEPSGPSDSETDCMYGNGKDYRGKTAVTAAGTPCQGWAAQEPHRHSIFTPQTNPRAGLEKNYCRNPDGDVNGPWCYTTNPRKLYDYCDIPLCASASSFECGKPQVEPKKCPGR
Sequence of Plasminogen (P20918 582-812 limits assumed): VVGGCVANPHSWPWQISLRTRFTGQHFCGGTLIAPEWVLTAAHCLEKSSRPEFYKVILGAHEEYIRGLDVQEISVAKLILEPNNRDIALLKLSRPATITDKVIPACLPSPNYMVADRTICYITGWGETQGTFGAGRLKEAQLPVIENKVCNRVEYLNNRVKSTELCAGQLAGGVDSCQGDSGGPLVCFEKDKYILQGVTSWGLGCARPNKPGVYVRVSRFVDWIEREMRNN

**Q.** What does the source list for `COC(=O)NC(Cc1ccc(NC(=N)N)cc1)P(=O)(Oc1ccc(NC(C)=O)cc1)Oc1ccc(NC(C)=O)cc1` (stereo unspecified)?
**A.** IC50 (Plasminogen): 4.8 µM; IC50 (Prothrombin [1]): 4.5 µM; IC50 (Prothrombin [2]): 1.13 µM; solubility at 2 h [3]: > 200 µM; half-life [4]: 35 h; Activity [5]: 17%; Activity [6]: 73%; Activity [7]: 3%; Activity (Rattus norvegicus [8]): 7%; Activity (Rattus norvegicus [9]): 2%; Activity (Rattus norvegicus [10]): 3%

Reference: ChEMBL document CHEMBL1138351, “Small, potent, and selective diaryl phosphonate inhibitors for urokinase-type plasminogen activator with in vivo antimetastatic properties” (J Med Chem, 2007)
